TWEAK Fn14 block – inhibitors of TWEAK-Fn14 signaling, primary screen, luciferase reporter cells, uHTS; inhibition, % at 10 µM; 360,000 tested, 2% active; TWEAK-stimulated Fn14 reporter cells, luciferase luminescence, 8 h; in the data active = inhibition above about 50%
TROY signal inh – inhibitors of TROY-driven NF-kB signaling, primary screen, Q293 LMP1-TROYcd cells, NF-kB luciferase, uHTS; AID 1347056, 2019; inhibition, % at 10 µM; Q293 LMP1-TROYcd NF-kB luciferase reporter, 4 h; 360,000 tested, 0.98% active;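 active = compounds whose plate-normalised and pattern-corrected inhibition of the luciferase reporter signal at the single screening dose is 50% or more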
LGR2 inh – inhibitors of bursicon-induced LGR2 CRE-luciferase signal, primary screen, cell-based, HEK293, CRE-luciferase reporter, bursicon stimulation; AID 720647, 2013; bursicon-stimulated, 4 h; 380,000 tested, 0.35% active; inhibition, % at 9.99 µM;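 active = drop in luminescence signal, shown as inhibition above about 50% in the replicate tests, limit read from the data, passing the limit was not always enough; inconclusive = probably only some replicates passing the limit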;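 note: agonist challenge used bursicon conditioned medium at about half maximal strength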
XiGFP reactiv – activators of inactive X chromosome reactivation, primary screen, imaging, XiGFP fibroblasts, GFP high-content imaging, set 2 | 360,000 tested, 0.055% active | XiGFP mouse fibroblasts, % GFP-positive cells imaging, 3 d; cells co-treated with 5-aza-dC sensitizer; scaled so ellipticine positive control = 100% | AID 743238, 2013 | activation, % at 7.58 µM;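 active = mean normalized replicate activation at least 10% and every replicate at or above 10%; inconclusive = only one of the two criteria met; inactive = mean below 10% and not all replicates reach 10%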;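 note: 0% = median of on-plate neutral control wells and 100% = ellipticine 6 µM median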
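material = 68-5-11 XiGFP fibroblast line | medium = DMEM plus 5-aza-dC sensitizer | schedule = 3 days compound exposure | benchmarks = positive control ellipticine, 6 µM final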
CaV13 FRET inh – Primary screen for inhibitors of IQ motif and Ca2+-dependent inactivation inhibitor domain binding in CACNA1D, Förster resonance energy transfer in living cells, …; HEK cells, CFP/YFP FRET ICDI-IQ, plate reader, 10 min; percent FRET-ratio fall versus neutral wells; inhibition, % at 12.3 µM; 340,000 tested, 0.098% active; AID 743397;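 active = mean replicate inhibition of at least 30% and at least 1% of replicates passing that level; inconclusive = only one of the two criteria is met; inactive = neither criterion is met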;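 note: 0% = median of the neutral control wells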
Active calls of the source: *; ? = inconclusive; . = not tested or not shown. Rows were chosen to be rich in hits. Some 2% of all compounds tested hit in one or more screens of this group.

SMILES	TWEAK Fn14 block	TROY signal inh	LGR2 inh	XiGFP reactiv	CaV13 FRET inh
CC1=NOC(=O)/C1=C\c1ccc(-c2ccccc2Br)o1	96*	68*	.	0	-2
Cc1ccccc1NN1C(=O)C=CC1=O	18	14	.	.	.
CCOC(=O)C(C)N1C(=O)S/C(=C\c2ccc(-c3ccccc3C(=O)O)o2)C1=O (configuration not stated)	8	0	7	0	-6
C[C@H]1CCCCO[C@@H](CN(C)C(=O)Nc2ccc3c(c2)OCO3)[C@@H](C)CN([C@@H](C)CO)C(=O)c2cc(NS(=O)(=O)c3cccs3)ccc2O1	.	.	-2	0	.
COC(=O)C[C@H]1C[C@H]2c3cc(NC(=O)CN(C)C)ccc3O[C@H]2[C@@H](CO)O1	.	.	1	0	.
COCCn1c(=N)c(S(=O)(=O)c2ccc(F)cc2)cc2c(=O)n3ccccc3nc21	-12	-11	-9	0	104*
Clc1ccc2nc(-c3ccc4c(c3)OCO4)cn2c1	73*	0	86*	0	-19
Cc1nn(-c2ccccc2)c(Cl)c1C(=O)N1CCN(c2ncnc3c2cnn3-c2ccccc2)CC1	106*	85*	.	.	.
c1coc(C2=NC(c3ccco3)C(c3ccco3)N2)c1 (configuration not stated)	64*	9	.	.	.
Cc1ccc(S(=O)(=O)N[C@H](C(=O)OCC(=O)NC(=O)Nc2ccc3c(c2)OCCO3)C(C)C)cc1	19	10	-2	0	-5
Cc1ccccc1-n1c(C)cc(/C=C2/C(=N)N3C(c4ccccc4)=CSC3=NC2=O)c1C	55*	8	-12	0	-6
C[C@@H]1CN([C@@H](C)CO)C(=O)c2cc(NC(=O)Nc3cccc4ccccc34)ccc2O[C@H]1CN(C)C(=O)Nc1ccc2c(c1)OCO2	.	.	10	0	.
C=CCN1c2ccccc2Sc2cnccc21	56*	44	19	0	-10
N#CC(C#N)=C1C=CC=CN1/C(=C\c1ccco1)C(=O)c1ccc(Br)cc1	92*	78*	23	?	-3
CCCc1nc2ccc(NC(=O)c3cccs3)cc2c(=O)n1Cc1ccc(Cl)cc1	18	-9	-9	0	3
COc1cccc(NC(=O)N2CC(=O)N3[C@H](C2)[C@@H](c2ccc(C4=CCCC4)cc2)[C@@H]3CO)c1	.	.	3	0	.
CCCN(CCC)CCCNC(=O)c1cc2cc3ccc(OC)cc3nc2o1	-57	-16	.	.	-5
C=CCOc1ccc(C[C@H](N)C(=O)NC[C@H]2O[C@@H](n3cc(C)c(=O)[nH]c3=O)C[C@@H]2O)cc1	5	1	-9	1	-10
O=C(Nc1ccc(N2CCCC2)c(Cl)c1)c1ccco1	-18	-53	.	.	-5
O=C(N/N=C/c1cccc(F)c1)c1c(O)c2ccccc2[nH]c1=O	58*	23	-4	0	-4
O=C(Nc1cccc(F)c1)N1CC(=O)N2[C@H](CO)[C@H](c3ccc(C#Cc4cccnc4)cc3)[C@H]2C1	.	.	29	1	.
CN(C)c1ccc(/C=N/NC(=O)c2ccc3c(c2)OCO3)cc1	0	-41	-87	0	-7
COC(=O)c1cc(=O)n(Cc2ccc3c(c2)OCO3)c(=Nc2ccc(F)c(Cl)c2)s1	31	-5	4	0	38*
CC(C)[C@H](CO)Nc1nc(NCc2ccc(S(N)(=O)=O)cc2)c2ncn(C(C)C)c2n1	27	15	53*	0	-8
COc1cccc(N(C(=O)c2snc(C(N)=O)c2N)C(C(=O)NCC2CCCO2)c2cccs2)c1 (configuration not stated)	7	-5	0	0	-4
SMILES	TWEAK Fn14 block	TROY signal inh	LGR2 inh	XiGFP reactiv	CaV13 FRET inh
COc1ccccc1NC(=O)c1ccccc1NS(=O)(=O)c1cccs1	6	18	11	0	-10
COc1ccc(C(=O)Nc2ccccn2)cc1	-7	-3	.	.	.
O=C(O)c1cccc(-n2cccc2/C=C2/NC(=O)N(c3cccc(Cl)c3)C2=O)c1	58*	-8	14	0	-5
O=C1C2C3C=CC(C4CC34)C2C(=O)N1/N=C/c1ccc([N+](=O)[O-])o1 (configuration not stated)	90*	20	26	0	-5
COc1ccc(-c2ccc(C(=O)Nc3cccc(F)c3)c3occc23)c(C)c1	50	58*	-114	0	-5
CCCCNC(=O)C1(C)CCN1C(=O)c1cc(-c2cccs2)oc1C (configuration not stated)	78*	37	?	0	-6
CCCn1c(C)cc(C(=O)CN2C(=O)c3ccccc3S2(=O)=O)c1C	8	23	56*	0	-5
COc1cc(/C=C/C(=O)c2ccc(NS(=O)(=O)c3ccc(C)cc3)cc2)cc(OC)c1O	60*	0	47	0	-8
COCCCNCC(O)COc1cccc2[nH]c(C)cc12 (configuration not stated)	-19	7	-31	0	-6
O=C1Nc2ccc(Br)cc2/C1=C/C(=O)c1ccccc1	55*	11	11	0	-4
COc1ccc2oc(C(=O)N3CCc4ccccc43)c(C)c2c1	73*	63*	59*	0	.
CCOC(=O)c1c(C)nc2c(C)cccn12	84*	.	.	.	.
Cc1nc2c(-c3ccc(Cl)cc3)cnn2c(N)c1-c1ccc(F)cc1	95*	80*	3	0	-3
CC(C)n1ncc2c(C(=O)Nc3cccc(C#N)c3)cc(C3CC3)nc21	54*	59*	95*	0	-4
CCCNC(=O)Nc1ccc2c(c1)OC[C@@H](C)N(C(=O)C1CCCCC1)C[C@@H](C)[C@@H](OC)CN(C)C2=O	.	.	1	0	.
CCCOc1ccc(/C=N/NC(=S)Nc2ccccc2[N+](=O)[O-])c(O)c1	.	.	83*	1	-14
CC(C)C(NC(=O)C1CCCCC1)C(=O)Nc1ccc2c(c1)OCCO2 (configuration not stated)	63*	33	.	.	-4
C[C@H](CO)N1C[C@H](C)[C@H](CN(C)S(=O)(=O)c2cn(C)cn2)OCCCC[C@H](C)Oc2ccc(NS(=O)(=O)c3cccs3)cc2C1=O	.	.	-30	0	.
Cc1ccc(NC(=O)c2cc(-c3ccccc3)nn2-c2ccccc2)cc1	13	2	0	0	-3
COc1ccc(-c2cn3c4c(sc3n2)CCCC4)cc1	73*	23	.	.	-5

Source: PubChem BioAssay
